Measurements from ChEMBL document CHEMBL1156237, “Antiviral activity of benzimidazole derivatives. II. Antiviral activity of 2-phenylbenzimidazole derivatives” (Bioorg Med Chem, 2010).
The source made the active and inactive calls. Unless noted, the calls are words filed in the database; no cut-off is given here.

How the values were obtained:
Poliovirus 1 = assay: Antiviral activity against Polio virus type1 Sabin strain Chat infected in african green monkey Vero cells after 2 days by plaque reduction assay; assay type: functional, organism-based, Human poliovirus 1 strain Sabin; settings: Enterovirus C, 48 h
Vaccinia virus = assay: Antiviral activity against Vaccinia virus Elstree-Lister infected in african green monkey Vero cells after 3 days by plaque reduction assay; assay type: functional, organism-based; settings: Orthopoxvirus vaccinia
[1] = system: Respiratory syncytial virus; assay: Antiviral activity against RSV A2 infected in african green monkey Vero cells after 5 days by plaque reduction assay; assay type: functional, organism-based
Procedure, shortened: (§1)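 Plaque reduction assay. Vero 76 cells at 2 × 10^5/well, grown overnight to confluence in D-MEM with 10% FBS. Infected 2 h with 50–100 PFU/well, unadsorbed virus removed. Overlay of D-MEM with 1% inactivated FBS and 0.75% methylcellulose, with or without serial compound dilutions. Incubated at 37 °C for 3 days (HSV-1 KOS, CVB-2 Ohio-1) or 5 days (RSV A2). Fixed and stained with crystal violet in 50% ethanol; plaques counted; EC50 by linear regression.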

[2] = system: Human immunodeficiency virus 1; assay: Antiviral activity against HIV1 3B infected in human MT4 cells assessed as protection from virus-induced cytopathogenicity after 4 days by MTT method; assay type: functional, organism-based
Procedure, shortened: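 MT-4 cells, 1 × 10^4/well in RPMI with or without serial compound dilutions, infected with HIV-1 IIIB, 100 CCID50 (m.o.i. 0.01). Protection from virus-induced cytopathogenicity read by MTT.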

Human alphaherpesvirus 1 = assay: Antiviral activity against HSV1 KOS infected in african green monkey Vero cells after 3 days by plaque reduction assay; assay type: functional, organism-based; settings: Human alphaherpesvirus 1, KOS, 72 h; procedure, shortened: as §1
[3] = system: Bovine viral diarrhea virus 1; assay: Antiviral activity against Bovine viral diarrhea virus NADL infected in MDBK cells assessed as protection from virus-induced cytopathogenicity after 3 to 4 days by MTT method; assay type: functional, organism-based, Bovine viral diarrhea virus 1-NADL; settings: Bovine viral diarrhea virus isolates and strains, MDBK
Procedure, shortened: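 Cytopathogenicity protection assay. MDBK cells at 3 × 10^4/well, grown overnight to confluence. Infected with BVDV NADL at m.o.i. 0.01 in MEM-E with 0.5% inactivated FBS, 1 mM Na pyruvate and 1% kanamycin. Serial compound dilutions added after 1 h. After 3–4 days at 37 °C, viability read by MTT; EC50 is the concentration giving 50% protection.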

[4] = system: Mammalian orthoreovirus 1; assay: Antiviral activity against Reovirus 1 3651 infected in BHK21 cells assessed as protection from virus-induced cytopathogenicity after 3 to 4 days by MTT method; assay type: functional, organism-based; settings: BHK-21
Yellow fever virus = assay: Antiviral activity against Yellow fever virus 17D infected in BHK cells assessed as protection from virus-induced cytopathogenicity after 3 to 4 days by MTT method; assay type: functional, organism-based
[5] = Cytotoxicity against human MT4 cells after 96 hrs by MTT assay; assay type: cell-based; settings: MT4 cells
Procedure, shortened: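 Exponentially growing MT-4 cells at 1 × 10^5 cells/mL in RPMI-1640 with 10% FCS, exposed to serial compound dilutions at 37 °C, 5% CO2. Viability by MTT after 96 h; CC50 is the concentration reducing viability of mock-infected cells by 50%.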

[6] = Cytotoxicity against african green monkey Vero cells; assay type: cell-based; settings: chlorocebus sabaeus
Procedure, shortened: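 Vero 76 monolayers exposed to serial compound dilutions, run in parallel on the same 24-well plates as the plaque-reduction assays. CC50 is the concentration reducing viability of mock-infected cells by 50%.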

Coxsackievirus B2 = assay: Antiviral activity against Human coxsackievirus B2 Ohio-1 infected in african green monkey Vero cells after 3 days by plaque reduction assay; assay type: functional, organism-based, Coxsackievirus B2 (strain Ohio-1); settings: Enterovirus B, Vero, 72 h; procedure, shortened: as §1
[7] = Cytotoxicity against BHK cells after 48 to 96 hrs by MTT assay; assay type: cell-based, Mesocricetus auratus; settings: hamster
Procedure, shortened: (§2)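 Cell seeding: MDBK at 6 × 10^5 cells/mL in MEM-E with 10% horse serum and 1 mM Na pyruvate; BHK at 1 × 10^6 cells/mL in MEM-E with 10% FBS. Serial compound dilutions, 37 °C, 5% CO2. Viability of mock-infected cells by MTT after 48–96 h; CC50 is the concentration reducing viability by 50%.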

[8] = system: Vesicular stomatitis virus; assay: Antiviral activity against VSV Indiana lab infected in african green monkey Vero cells after 2 days by plaque reduction assay; assay type: functional, organism-based
[9] = Cytotoxicity against MDBK cells after 48 to 96 hrs by MTT assay; assay type: cell-based, Bos taurus; settings: cattle, MDBK cells; procedure, shortened: as §2

| SMILES | EC50 (Poliovirus 1) | Activity (Vaccinia virus) | Activity [1] | Activity [2] | EC50 (Human alphaherpesvirus 1) | EC50 [3] | Activity [4] | EC50 (Yellow fever virus) | CC50 at 96 h [5] | CC50 [6] | EC50 (Coxsackievirus B2) | CC50 [7] | Activity [8] | CC50 [9] |
| --- | --- | --- | --- | --- | --- | --- | --- | --- | --- | --- | --- | --- | --- | --- |
| CN1CCN(CC(=O)Nc2ccc(-c3nc4cc(C(F)(F)F)ccc4n3C)cc2)CC1 | 41 µM | inactive | inactive | inactive | > 100 µM | 15 µM | inactive | 7 µM | 22 µM | > 100 µM | 19 µM | 16 µM | inactive | 44 µM |
| Cn1c(-c2ccc(NC(=O)CN3CCCCC3)cc2)nc2cc(C(F)(F)F)ccc21 | > 100 µM | inactive | inactive | inactive | > 100 µM | 6 µM | inactive | > 100 µM | 9 µM | > 100 µM | 32 µM | > 100 µM | inactive | 100 µM |
| Nc1ccc(-c2nc3cc(C(F)(F)F)ccc3n2C2CCCCC2)cc1 | > 100 µM | inactive | inactive | inactive | > 100 µM | > 100 µM | inactive | > 100 µM | 44 µM | > 100 µM | > 100 µM | > 100 µM | inactive | > 100 µM |
| Nc1ccc(-c2nc3cc(C(F)(F)F)ccc3n2C23CC4CC(CC(C4)C2)C3)cc1 | > 60 µM | inactive | inactive | inactive | > 60 µM | 7 µM | inactive | > 16 µM | 19 µM | 60 µM | 11 µM | 16 µM | inactive | 19 µM |
| CCC(=O)Nc1ccc(-c2nc3cc(C(F)(F)F)ccc3n2C23CC4CC(CC(C4)C2)C3)cc1 | > 100 µM | inactive | inactive | inactive | > 100 µM | > 100 µM | inactive | > 100 µM | 86 µM | > 100 µM | > 100 µM | > 100 µM | inactive | > 100 µM |
| CCC(=O)Nc1ccc(-c2nc3cc(C(F)(F)F)ccc3n2C2CCCCC2)cc1 | 30 µM | inactive | inactive | inactive | > 100 µM | > 18 µM | inactive | > 15 µM | 17 µM | > 100 µM | 7 µM | 15 µM | inactive | 18 µM |
| O=C(CN1CCN(c2ccccc2)CC1)Nc1ccc(-c2nc3cc(C(F)(F)F)ccc3n2C23CC4CC(CC(C4)C2)C3)cc1 | > 100 µM | inactive | inactive | inactive | > 100 µM | > 100 µM | inactive | > 100 µM | > 100 µM | > 100 µM | 27 µM | > 100 µM | inactive | > 100 µM |
| CC(=O)Nc1ccc(-c2nc3cc(C(F)(F)F)ccc3n2C23CC4CC(CC(C4)C2)C3)cc1 | > 100 µM | inactive | inactive | inactive | > 100 µM | > 82 µM | inactive | > 100 µM | 28 µM | > 100 µM | > 100 µM | > 100 µM | inactive | 82 µM |
| Cn1c(-c2ccc(NC(=O)CN3CCSCC3)cc2)nc2cc(C(F)(F)F)ccc21 | > 100 µM | inactive | inactive | inactive | > 100 µM | 8 µM | inactive | 46 µM | 10 µM | > 100 µM | 22 µM | > 100 µM | inactive | > 100 µM |
| CCC(=O)Nc1ccc(-c2nc3cc(C(F)(F)F)ccc3n2C)cc1 | > 100 µM | inactive | inactive | inactive | > 100 µM | > 100 µM | inactive | > 100 µM | 8 µM | > 100 µM | > 100 µM | > 100 µM | inactive | > 100 µM |
| Cn1c(-c2ccc(NC(=O)CN3CCOCC3)cc2)nc2cc(C(F)(F)F)ccc21 | > 100 µM | inactive | inactive | inactive | > 100 µM | > 100 µM | inactive | > 100 µM | ≥ 100 µM | > 100 µM | > 100 µM | > 100 µM | inactive | > 100 µM |
| Cn1c(-c2ccc(N)cc2)nc2cc(C(F)(F)F)ccc21 | 20 µM | inactive | inactive | inactive | > 100 µM | 69 µM | inactive | > 85 µM | 20 µM | > 100 µM | 14 µM | 85 µM | inactive | 74 µM |
| O=C(CCl)Nc1ccc(-c2nc3cc(C(F)(F)F)ccc3n2C23CC4CC(CC(C4)C2)C3)cc1 | > 100 µM | inactive | inactive | inactive | > 100 µM | > 18 µM | inactive | > 51 µM | 0.3 µM | > 100 µM | > 100 µM | 51 µM | inactive | 18 µM |
| Cn1c(-c2ccc(NC(=O)CN3CCCC3)cc2)nc2cc(C(F)(F)F)ccc21 | 50 µM | inactive | inactive | inactive | 51 µM | 7 µM | inactive | > 27 µM | 16 µM | > 100 µM | 13 µM | 27 µM | inactive | 65 µM |
| CCN(CC)CC(=O)Nc1ccc(-c2nc3cc(C(F)(F)F)ccc3n2C)cc1 | 35 µM | inactive | inactive | inactive | > 90 µM | 10 µM | inactive | 7 µM | 9 µM | 90 µM | 21 µM | 16 µM | inactive | 57 µM |
| CC(=O)Nc1ccc(-c2nc3cc(C(F)(F)F)ccc3n2C2CCCCC2)cc1 | > 30 µM | inactive | inactive | inactive | > 30 µM | > 17 µM | inactive | > 15 µM | 24 µM | 30 µM | 9 µM | 15 µM | inactive | 17 µM |
